{"source": "ChEMBL document CHEMBL3085690", "about": "“Naturally occurring antimicrobial peptide OH-CATH30 selectively regulates the innate immune response to protect against sepsis” (J Med Chem, 2013)", "key": {"Mus musculus [1]": {"tested_on": "Mus musculus", "test": "Stimulation of innate immune response in neutropenic Kunming mouse infected with Pseudomonas aeruginosa ATCC 27853 assessed as increase of resident monocytes/macrophagess in peritoneal lavage at 10 mg/kg, ip", "type": "functional, organism-based", "set-up": "dose 10 mg/kg", "outline": "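Mice were made neutropenic with ip cyclophosphamide, 150 mg/kg on day 0 and 100 mg/kg on day 3. They were then injected ip with peptide at 10 mg/kg. Peritoneal cells were collected up to 24 h afterwards and typed by flow cytometry after GR1/F4/80 staining.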"}, "[2]": {"test": "Cytotoxicity against mouse BMDM at 5 to 20 ug/ml by LDH release assay"}, "Mus musculus [3]": {"tested_on": "Mus musculus", "test": "Stimulation of innate immune response in Kunming mouse infected with Pseudomonas aeruginosa ATCC 27853 assessed as effect on IL-6 production in peritoneal lavage at 10 mg/kg, ip after 5 hrs by ELISA", "type": "functional, organism-based", "set-up": "dose 10 mg/kg"}, "Mus musculus [4]": {"tested_on": "Mus musculus", "test": "Stimulation of innate immune response in neutropenic Kunming mouse infected with Pseudomonas aeruginosa ATCC 27853 assessed as reduction of bacterial burden in peritoneal lavage at 10 mg/kg, ip relative to control", "type": "functional", "set-up": "scale not given: the % may be the effect or the level left", "details": "route intraperitoneal", "outline": "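Mice were made neutropenic with cyclophosphamide ip, 150 mg/kg on day 0 and 100 mg/kg on day 3. Peptide was given ip at 10 mg/kg 5 h before ip bacterial infection on day 5 (n = 10). Viable bacteria in the peritoneal cavity were counted 8 h after inoculation, and groups were compared by unpaired t test.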"}, "Mus musculus [5]": {"tested_on": "Mus musculus", "test": "Stimulation of innate immune response in Kunming mouse assessed as protection against CLP-induced mortality by measuring survival rate at 10 mg/kg, ip administered 12 hrs before bacterial infection measured up to 7 days", "type": "functional", "details": "route intraperitoneal"}, "Mus musculus [6]": {"tested_on": "Mus musculus", "test": "Stimulation of innate immune response in Kunming mouse infected with Pseudomonas aeruginosa ATCC 27853 assessed as effect on CCL2 production in peritoneal lavage at 10 mg/kg, ip after 3 hrs by ELISA", "type": "functional, organism-based", "set-up": "dose 10 mg/kg", "outline": "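Mice were pretreated ip with peptide at 10 mg/kg 5 h before ip challenge with P. aeruginosa 27853 at 8 × 10^7 CFU/mouse. CCL2 and CXCL2 were measured in peritoneal lavage collected 3 h after inoculation. TNF-α and IL-6 were measured in serum collected 5 h after inoculation. All were read by ELISA; data are mean ± SD from four mice, unpaired t test.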"}, "[7]": {"test": "Increase of CXCL1 protein level in mouse BMDM at 10 ug/ml after 18 hrs by ELISA", "type": "functional", "outline": "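Bone marrow-derived macrophages (RPMI 1640, 10% FCS, 20% L929-conditioned medium) stimulated with peptide for 18 h. Cytokines and chemokines in culture supernatant quantified by sandwich ELISA. Mean ± SD from three independent experiments, unpaired t test.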"}, "BMDM": {"tested_on": "BMDM", "test": "Increase of CXCL2 production in mouse BMDM after 6 hrs by ELISA in presence of TLR4/MD2 Ab", "type": "functional"}, "Mus musculus [8]": {"tested_on": "Mus musculus", "test": "Stimulation of innate immune response in Kunming mouse assessed as protection against CLP-induced mortality by measuring survival rate at 10 mg/kg, ip administered 2 hrs before bacterial infection measured up to 7 days", "type": "functional", "details": "route intraperitoneal"}, "Mus musculus [9]": {"tested_on": "Mus musculus", "test": "Stimulation of innate immune response in Kunming mouse assessed as increase of CXCL2 level in peritoneal lavage at 10 mg/kg, ip after 5 hrs", "type": "functional, organism-based", "set-up": "dose 10 mg/kg", "outline": "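Female Kunming mice (18−22 g) received a single ip injection of peptide at 10 mg/kg in sterile saline. Peritoneal lavage was collected in 2 mL of cold sterile saline 5 h later, and cytokines and chemokines were measured by ELISA. Data are mean ± SD from four mice, compared by unpaired t test.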"}, "Mus musculus [10]": {"tested_on": "Mus musculus", "test": "Stimulation of innate immune response in Kunming mouse assessed as protection against Pseudomonas aeruginosa ATCC 27853-induced mortality by measuring survival rate at 10 mg/kg, ip administered 5 hrs before bacterial infection measured up to 7 days", "type": "functional", "details": "route intraperitoneal", "outline": "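Female Kunming mice (18−22 g) received a single ip dose in sterile saline 5 h before ip challenge with P. aeruginosa 27853 (8 × 10^7 CFU/mouse; n = 8) or S. aureus 25923 (2 × 10^8 CFU/mouse; n = 10). Mice were checked every 6 h for up to 7 days, with a humane end point. Curves were compared by log-rank test.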"}, "Mus musculus [11]": {"tested_on": "Mus musculus", "test": "Stimulation of innate immune response in Kunming mouse assessed as protection against bacteria-induced mortality by measuring survival rate at 10 mg/kg, ip measured up to 7 days", "type": "functional, organism-based", "set-up": "dose 10 mg/kg"}}, "note": "Activity calls are given as the source filed them. No cut-off for these calls is given here. Peptide text beside a SMILES is read from it."}
{"molecule": "CC[C@H](C)[C@H](NC(=O)[C@@H](NC(=O)[C@H](CCCNC(=N)N)NC(=O)[C@@H]1CCCN1C(=O)[C@H](CCCCN)NC(=O)[C@H](CCCCN)NC(=O)[C@H](Cc1ccccc1)NC(=O)[C@H](Cc1ccccc1)NC(=O)[C@H](CCCCN)NC(=O)[C@H](CCCCN)NC(=O)[C@H](C)NC(=O)[C@H](CCCNC(=N)N)NC(=O)[C@H](CCCCN)NC(=O)[C@H](CCCCN)NC(=O)[C@@H](NC(=O)[C@H](CO)NC(=O)[C@H](CC(N)=O)NC(=O)[C@H](CCCCN)NC(=O)[C@H](CC(C)C)NC(=O)[C@H](CCCCN)NC(=O)[C@H](CCCCN)NC(=O)[C@H](Cc1ccccc1)NC(=O)[C@H](Cc1ccccc1)NC(=O)[C@@H](N)CCCCN)C(C)C)C(C)C)C(=O)NCC(=O)N[C@H](C(=O)N[C@@H](CO)C(=O)N[C@H](C(=O)N1CCC[C@H]1C(=O)N[C@@H](Cc1ccccc1)C(=O)O)[C@@H](C)CC)C(C)C", "note": "(H-KFFKKLKNSVKKRAKKFFKKPRVIGVSIPF-OH)", "values": [{"measurement": "Activity", "setting": "Mus musculus [1]", "value": "Active"}, {"measurement": "Activity", "setting": "[2]", "value": "Non-toxic"}, {"measurement": "Activity", "setting": "Mus musculus [3]", "value": "inactive"}, {"measurement": "Activity", "setting": "Mus musculus [4]", "value": 40, "unit": "%"}, {"measurement": "survival at 10 mg/kg", "setting": "Mus musculus [5]", "value": 70, "unit": "%"}, {"measurement": "Activity", "setting": "Mus musculus [6]", "value": "Active"}, {"measurement": "Activity", "setting": "[7]", "value": 269, "unit": "pg/mL"}, {"measurement": "Activity", "setting": "BMDM", "value": "inactive"}, {"measurement": "survival at 10 mg/kg", "setting": "Mus musculus [8]", "value": 40, "unit": "%"}, {"measurement": "Activity", "setting": "Mus musculus [9]", "value": "Active"}, {"measurement": "survival at 10 mg/kg", "setting": "Mus musculus [10]", "value": "> 85", "unit": "%"}, {"measurement": "Activity", "setting": "Mus musculus [11]", "value": "inactive"}]}
